# Fewer inactive variants are shown than the library holds.
# B1: tRNA (parent)
# chain: GUUCCGUUGGCGUAAUGGUAACGCGUCUCCCUCCUAAGGAGAAGACUGCGGGUUCGAGUCCCGUACGGAACG
# Variants of: B1
# Assay: yeast fitness relative to wild type (ratio to wild type); higher = fitter; tRNA-Arg(CCU), competitive growth, 37 C, YPD
# Outline: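 Gene amplicons from the start population and from each of six end populations were read by 100-nucleotide paired-end sequencing. Those end populations came from pooled Saccharomyces cerevisiae strains carrying tRNA-Arg(CCU) gene variants at the native locus, competed in YPD at 37°C for 24 hours. Fitness relative to wild type was worked out from changes in genotype frequencies. Genotypes needed ≥ 100 starting reads, and estimates < 0.5 were set to 0.5.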
row,Variant,yeast fitness
1,C4G C5U A65G A70C,≤ 0.5
2,U2A G9A U19A A20U,0.622
3,C30G G56A A57U,≤ 0.5
4,A14U A21C A36C C49A A65G C66G,0.567
5,U3G C24U C31U C61U,0.57
6,G12A C46U U53A,≤ 0.5
7,U28A C49U U54G,≤ 0.5
8,U2A C4G A42G A45U C66U,≤ 0.5
9,U28C C29A C31G C55A G58A,≤ 0.5
10,C4G C11A C30G A65G C66U,≤ 0.5
11,C30A G38A,0.783
12,A43U G48C C60G G63A,≤ 0.5
13,U3A C5U C62A,≤ 0.5
14,C29U G50C,0.664
15,C11A G44A G48A,0.68
16,A14G C49U U54C,≤ 0.5
17,U3G C11U A45U,0.559
18,C29A A45C C49U C66U,≤ 0.5
19,C31G A43U U47A,0.605
20,G10A A21G A40U,0.558
21,A21G G23A G52C C61U,≤ 0.5
22,C27U C29A A36U A40C G52C,0.583
23,A15G A70U,1.03
24,C34G A43U C49A A69U,0.584

row,Variant,yeast fitness
1,C60U C61A,0.659
2,A21G C22U C24G G25C U32A C34U G39C A45G,≤ 0.5
3,C30G U32C G50C,≤ 0.5
4,A20C C24G C29G A65G,≤ 0.5
5,C5U A40C G48A,0.592
6,U8C A14G A70U,0.59
7,A40C A70C,0.94
8,U13C A45U A57G,≤ 0.5
9,C27G A42C,0.586
10,C29G U32C,0.563
11,C55A C62G A69C,≤ 0.5
12,A15U C24G A65U,≤ 0.5
13,C22G C27G C31G A37G C61G A69U,0.758
14,C11A G58A G68A,0.621
15,C22U C55G C62A,≤ 0.5
16,A57U A69G A70C,≤ 0.5
17,G23A A65G,0.907
18,C24A A36U C61U G67U,0.608
19,G6A C24U G63A,0.674
20,C31A A36G A57U,0.539
21,C5U U7A A36U,≤ 0.5
22,G9A G10C C60U U64G,≤ 0.5
23,G9A C22G A65C,0.679
24,G25C G67A G68A,0.655

row,Variant,yeast fitness
1,U16C C33A A40C,≤ 0.5
2,C31U A36G A57U,≤ 0.5
3,A20C C22U A65G,0.596
4,G9C A15U,0.603
5,C4G G6C,0.657
6,U26C G56C A57C,≤ 0.5
7,A37G A42U G48C C49U,0.599
8,G6C A37U C49U G56A A69U,≤ 0.5
9,G9C A15C C46U,0.592
10,C5G A15G U28A A57C C66G,≤ 0.5
11,C24G A43C A57U,≤ 0.5
12,C5A U54G A65U,≤ 0.5
13,U3G G56A,0.898
14,C24A G63A U64A,≤ 0.5
15,C11U G41C,0.852
16,A21C U28A,0.738
17,A14U C24G A42C,0.531
18,G12A G17C C66U,≤ 0.5
19,A15U C24G C62U A69U,≤ 0.5
20,A40G G50A C61G,0.584
21,G10A G67C,0.819
22,A14G A42G,0.778
23,C24U U32G A40U U64G,0.593
24,U13C G58A A70C,0.817

row,Variant,yeast fitness
1,C11G C46A C61G A65G,≤ 0.5
2,C34G C61U C66U,0.538
3,U26G C46G C55G,≤ 0.5
4,C4G G10C U26C C27G A37G G39A,≤ 0.5
5,C27A A36G A42G C66U,≤ 0.5
6,A20C G25A U28C G44A,0.553
7,G9C C27G C30G A40U C49U,≤ 0.5
8,U47A G48C G56A,≤ 0.5
9,A21U C22U G25A C49A,≤ 0.5
10,U13A G41A G48A U53C,≤ 0.5
11,G17A A40U G48A,≤ 0.5
12,C34G A36G C60G,0.642
13,A21G C22U,0.683
14,G10C C34A A40G,0.631
15,U28A A57C C66G,≤ 0.5
16,C5A A20U A37G,≤ 0.5
17,C11A U47C G52C,≤ 0.5
18,G25A U54G,0.566
19,C27A G41A U47A A69U,≤ 0.5
20,C4U G63U,0.778
21,U3C C49U,0.891
22,U13A A70C,1.03
23,A14G C22U C29G C33G A37G,≤ 0.5
24,U28G G38A A40G G56A,0.626

row,Variant,yeast fitness
1,G44A A70U,1.03
2,A40U U47C C66A,0.611
3,C31G A45C C49A A70G,≤ 0.5
4,C22G G68U,0.865
5,G18A C29G A37G G44C,0.598
6,A40U C55U G68A,≤ 0.5
7,C4U G23C U26G A36C A37U A42C A45U C60U C66U A70G,0.634
8,A36U A43C,0.569
9,U3C C27U A69U,0.806
10,U7A C11U,0.686
11,A14G G56A,0.805
12,A15G G23C A45G G52A G63A,≤ 0.5
13,G6A U54G G58A,≤ 0.5
14,C5G A21C C29U C31G A43U A65U,≤ 0.5
15,C11U A15G U26G C33A C55G,≤ 0.5
16,C22U U47C G51C,0.54
17,C29U C31U G67U,0.593
18,A21G U32C,1.03
19,C27A U47C U64C A70C,0.535
20,C34A A36G,0.741
21,U53A C61U U64A,≤ 0.5
22,A43C A45G G67A,0.659
23,C27A C29U C61U,≤ 0.5
24,C4U G10C G17C C27G G38C U54G,≤ 0.5

row,Variant,yeast fitness
1,U19A A37U C55G,0.593
2,G9C C31G,0.66
3,U8A A14U G17A C27U,≤ 0.5
4,U2G U13A G58A,0.585
5,A40G C62G,0.719
6,C4U U13C C30G G48U A70U,≤ 0.5
7,C11A C27G G68A,≤ 0.5
8,G10C G50A U59A G67U,≤ 0.5
9,U7C U47C U64G G68C,≤ 0.5
10,U13C C31U C62A G63A,≤ 0.5
11,G23A C30U C33A G41C A42U A43G,≤ 0.5
12,C4A C33A A65G,≤ 0.5
13,C11A U19G A36G U54C A65U,0.538
14,G10A A14C C27G C46G A65G,≤ 0.5
15,C11U C22G A65G,0.731
16,C4A C61G G63A,≤ 0.5
17,A42G G52C,0.574
18,C5A A14G C24A A43G G63U,≤ 0.5
19,C27A U47G A69C,≤ 0.5
20,A20U C27U C30A C33G A42G G51C,0.583
21,C5G A20G A40G G44A C46G A65C,≤ 0.5
22,A14C A15U U16A G44A A57U,≤ 0.5
23,C24A C31G G51C C55U G58C A70U,≤ 0.5
24,A14G U16C,0.897

row,Variant,yeast fitness
1,C11G G18A C29U A40G C62U,≤ 0.5
2,C4A G23A C31G A40C G48C C66A,≤ 0.5
3,G12C U13G C33U C55U G56A,≤ 0.5
4,A21U U64G,0.709
5,C34U G58C A70C,≤ 0.5
6,A15C C61A,0.761
7,C11G G52A A69C,≤ 0.5
8,U8A C24A U28A G58A,0.584
9,C24U C60G A70C,0.562
10,G56A A57U C62G,≤ 0.5
11,C5U A40U A57U,≤ 0.5
12,C4A C33G G41C G56C G58A G63C A65U,≤ 0.5
13,A36C A65C,0.601
14,G38C A43G C49G G51A,≤ 0.5
15,U3A C24G C31U C61A,0.533
16,G10A C29A U35A G56A G67C,≤ 0.5
17,C5A U54C A65U,≤ 0.5
18,U2C U26A,0.918
19,C29A A37G G58A,≤ 0.5
20,G12A U47G U53A,≤ 0.5
21,G23C U47A,0.705
22,U2A C4A U13C A42G C61U,≤ 0.5
23,C11U A43U A70G,0.738
